Experimental findings from ChEMBL document CHEMBL1122206, “Use of adenine nucleotide derivatives to assess the potential of exo-active-site-directed reagents as species- or isozyme-specific enzyme inactivators. 5. Interactions of adenosine 5'-triphosphate derivatives with rat pyruvate kinases, Escherichia coli thymidine kinase, and yeast and rat …” (1982) are described below.

One may read the inhibition as the change of the read-out against control, counted positive when it falls.

For test [1], the target named is Thymidine kinase (Escherichia coli) (UniProt P23331). The test can be described thus: Compound was tested for the loss of Thymidine kinase activity from Escherichia coli after 6 h at 0 degrees C at 10 mM.
Test [2] deals with Saccharomyces cerevisiae. The test can be described thus: Compound was tested for time dependent inhibition of hexokinase activity after 6 h at 22 degrees celsius, with 5 mM compound in yeast hexokinase.
A short description of test [3]: Tested for the velocity of 2.8 mM compound relative to that of 2.8 mM MgATP in the assay. A digest of the protocol:
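E. coli TK substrate test. 0.5 h after adding inhibitor, the mixture was diluted to 2.8 mM derivative in thymidine assay medium without ATP and with 1.42 mM MnCl2. Incubated 15 min at 37 °C, in the linear range. [14C]TMP formed was compared with that from 2.8 mM ATP under the same conditions.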

Test [4] concerns the target T1, Hexokinase-3 (Rattus norvegicus) (UniProt P27926).
T1 sequence (whole entry): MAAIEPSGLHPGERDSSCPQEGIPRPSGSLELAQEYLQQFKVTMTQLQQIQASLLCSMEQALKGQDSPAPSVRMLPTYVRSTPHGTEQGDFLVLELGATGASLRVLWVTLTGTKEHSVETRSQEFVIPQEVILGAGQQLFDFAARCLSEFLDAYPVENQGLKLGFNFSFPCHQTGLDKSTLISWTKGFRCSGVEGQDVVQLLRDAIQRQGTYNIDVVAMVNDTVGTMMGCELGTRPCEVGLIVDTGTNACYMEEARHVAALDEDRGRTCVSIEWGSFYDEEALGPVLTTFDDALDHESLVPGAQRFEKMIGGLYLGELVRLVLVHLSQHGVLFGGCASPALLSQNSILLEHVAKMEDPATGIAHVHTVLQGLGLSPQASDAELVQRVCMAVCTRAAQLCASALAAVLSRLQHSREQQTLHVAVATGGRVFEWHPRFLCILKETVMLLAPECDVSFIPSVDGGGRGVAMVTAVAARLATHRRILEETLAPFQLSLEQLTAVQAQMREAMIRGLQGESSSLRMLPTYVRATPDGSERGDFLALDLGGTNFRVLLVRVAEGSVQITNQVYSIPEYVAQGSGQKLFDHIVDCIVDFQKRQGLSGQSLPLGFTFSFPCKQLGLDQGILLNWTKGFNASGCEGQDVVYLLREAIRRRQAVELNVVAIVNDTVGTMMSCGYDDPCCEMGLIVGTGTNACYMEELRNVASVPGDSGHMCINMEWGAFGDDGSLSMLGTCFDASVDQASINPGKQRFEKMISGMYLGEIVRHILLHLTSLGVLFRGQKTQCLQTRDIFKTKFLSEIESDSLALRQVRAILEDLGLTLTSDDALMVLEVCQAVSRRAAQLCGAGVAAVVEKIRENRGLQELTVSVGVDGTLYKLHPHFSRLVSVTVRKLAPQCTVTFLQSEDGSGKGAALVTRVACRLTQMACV
The test can be described thus: Time dependent inhibition of Hexokinase type III activity after 6 h, at 22 degrees celsius, at 5 mM.

Test [5] deals with T2, Hexokinase-2 (Rattus norvegicus) (UniProt P27881).
T2 sequence (whole entry): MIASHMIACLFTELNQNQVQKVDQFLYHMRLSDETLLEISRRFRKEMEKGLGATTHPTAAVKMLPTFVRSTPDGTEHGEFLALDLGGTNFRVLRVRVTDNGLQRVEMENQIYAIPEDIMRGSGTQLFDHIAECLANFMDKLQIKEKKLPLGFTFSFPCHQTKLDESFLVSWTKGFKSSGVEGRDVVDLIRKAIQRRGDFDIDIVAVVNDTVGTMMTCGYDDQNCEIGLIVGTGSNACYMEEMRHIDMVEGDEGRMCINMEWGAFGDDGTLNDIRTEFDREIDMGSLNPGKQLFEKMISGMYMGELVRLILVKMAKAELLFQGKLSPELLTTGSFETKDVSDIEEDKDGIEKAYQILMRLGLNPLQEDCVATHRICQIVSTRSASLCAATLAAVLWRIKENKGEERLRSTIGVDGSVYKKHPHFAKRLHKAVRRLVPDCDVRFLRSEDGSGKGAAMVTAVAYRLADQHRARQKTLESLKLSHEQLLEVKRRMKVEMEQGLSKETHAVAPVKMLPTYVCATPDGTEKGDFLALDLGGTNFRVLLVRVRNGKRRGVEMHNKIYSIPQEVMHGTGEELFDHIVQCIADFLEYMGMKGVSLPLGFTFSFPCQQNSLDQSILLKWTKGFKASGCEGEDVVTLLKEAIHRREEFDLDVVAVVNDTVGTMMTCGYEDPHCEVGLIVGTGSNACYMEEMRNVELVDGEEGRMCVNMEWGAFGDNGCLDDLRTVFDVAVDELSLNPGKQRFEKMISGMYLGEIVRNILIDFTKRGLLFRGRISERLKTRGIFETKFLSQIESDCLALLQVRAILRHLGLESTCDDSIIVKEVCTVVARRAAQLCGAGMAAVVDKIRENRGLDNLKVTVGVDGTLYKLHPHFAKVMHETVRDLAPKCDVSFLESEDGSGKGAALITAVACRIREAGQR
The test can be described thus: Time dependent inhibition of hexokinase 2 activity after 6 h, at 5 mM compound.

Test [6] deals with Thymidine kinase (Escherichia coli) (UniProt P23331). The test can be described thus: Compound was tested for the initial inhibition of Thymidine kinase by 1.4 mM compound in the presence of 5.7 mM ATP.
Test [7] addresses T3, Hexokinase-1 (Rattus norvegicus) (UniProt P05708).
T3 sequence (whole entry): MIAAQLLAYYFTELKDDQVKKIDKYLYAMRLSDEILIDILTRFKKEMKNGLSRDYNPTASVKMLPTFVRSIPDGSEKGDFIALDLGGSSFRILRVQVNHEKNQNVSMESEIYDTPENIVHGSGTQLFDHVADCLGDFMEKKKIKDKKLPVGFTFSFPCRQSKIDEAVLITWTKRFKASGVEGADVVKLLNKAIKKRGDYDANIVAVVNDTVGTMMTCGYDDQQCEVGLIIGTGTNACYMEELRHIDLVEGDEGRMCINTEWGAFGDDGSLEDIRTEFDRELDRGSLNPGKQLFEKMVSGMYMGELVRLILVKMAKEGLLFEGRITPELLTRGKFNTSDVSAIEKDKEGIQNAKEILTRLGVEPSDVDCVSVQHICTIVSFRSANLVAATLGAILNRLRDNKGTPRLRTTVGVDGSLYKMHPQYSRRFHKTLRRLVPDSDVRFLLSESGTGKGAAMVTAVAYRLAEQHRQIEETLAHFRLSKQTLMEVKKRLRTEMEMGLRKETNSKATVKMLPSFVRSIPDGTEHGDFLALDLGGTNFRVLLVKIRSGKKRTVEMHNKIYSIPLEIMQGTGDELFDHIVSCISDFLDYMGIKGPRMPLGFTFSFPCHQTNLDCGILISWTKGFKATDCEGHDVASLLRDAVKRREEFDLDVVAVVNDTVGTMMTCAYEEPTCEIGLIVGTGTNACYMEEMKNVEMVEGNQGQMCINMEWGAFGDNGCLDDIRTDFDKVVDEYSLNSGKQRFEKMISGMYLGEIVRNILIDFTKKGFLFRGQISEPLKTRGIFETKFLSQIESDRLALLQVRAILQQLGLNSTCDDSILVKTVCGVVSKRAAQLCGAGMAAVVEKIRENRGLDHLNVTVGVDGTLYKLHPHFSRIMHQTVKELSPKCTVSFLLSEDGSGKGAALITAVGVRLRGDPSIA
The test can be described thus: Time dependent inhibition of Hexokinase, type I activity after 6 h, at 22 degrees celsius, at 5 mM compound.

Test [8] in a line: Extent of inactivation caused by the compound was reported. In kind it is functional.
Test [9] deals with Thymidine kinase (Escherichia coli) (UniProt P23331). The test can be described thus: Compound was tested for the initial inhibition of thymidine kinase by 1.4 mM compound in the presence of 5.7 mM ATP.
The target is the same in test [10]. The test is described as follows: Compound tested for the loss of thymidine kinase activity from Escherichia coli after 6 hr at 0 degrees C at 10 mM.
Test [11] deals with T1, Hexokinase-3 (Rattus norvegicus). The test can be described thus: Time dependent inhibition of Hexokinase type III activity after 6 hr, at 22 degrees celsius, at 5 mM compound.
The test system of test [12] is Saccharomyces cerevisiae. The test can be described thus: Time dependent inhibition of hexokinase activity after 6 hr, at 22 degrees celsius, with 5 mM ATP derivative in yeast.
The target of test [13] is Thymidine kinase (Escherichia coli) (UniProt P23331). The test is described as follows: Compound was tested for the lose of thymidine kinase activity after 6 h, at 0 degrees celsius, with 10 mM ATP derivative. values were expressed in percent.
The target in test [14] is T3, Hexokinase-1 (Rattus norvegicus). The test is described as follows: Time dependent inhibition of Hexokinase type I activity after 6 h, at 22 degrees celsius, at 5 mM compound.
The target of test [15] is Thymidine kinase (Escherichia coli) (UniProt P23331). The test can be described thus: Compound was tested for the initial inhibition of thymidine kinase by 1.4 mM compound in the presence of 5.7 mM ATP in Escherichia coli.
The target of test [16] is T2, Hexokinase-2 (Rattus norvegicus). The test is described as follows: Time dependent inhibition of hexokinase 2 activity after 6 h, at 10 mM compound.
Test [17] deals with T3, Hexokinase-1 (Rattus norvegicus). The test is described as follows: Time dependent inhibition of Hexokinase type I activity after 6 h, at 0 degrees celsius, at 10 mM compound.
The target is the same in test [18]. The test is described as follows: Substrate activity for rat hexokinase I as 1:1 Mg complex at 5.0 mM. The procedure, abridged:
(§1)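 Hexokinase activity read at 22 °C as A340 change, coupled to glucose-6-phosphate dehydrogenase, in 0.05 M Tris-HCl pH 7.6 with 6.6 mM MgCl2, 10 mM α-D-glucose and 0.93 mM NADP. Donor was 5.0 mM MgATP derivative (1:1 Mg complex) in place of ATP. Yeast HK was isoelectric-focused. Rat HK I and III came from electrofocused liver extract, HK II from dialysed muscle extract.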

Test [19] concerns the target T2, Hexokinase-2 (Rattus norvegicus). The test is described as follows: Substrate activity against Rat hexokinase II as 1:1 Mg complex at 5.0 mM. The procedure, abridged:
as §1

For test [20], the target named is T1, Hexokinase-3 (Rattus norvegicus). The test is described as follows: Substrate activity for rat hexokinase III as 1:1 Mg complex at 5.0 mM. The procedure, abridged:
as §1

Test [21] deals with Saccharomyces cerevisiae. The test can be described thus: Substrate activity against yeast hexokinase as 1:1 Mg complexes at 5.0 mM. A digest of the protocol:
as §1

The target of test [22] is T1, Hexokinase-3 (Rattus norvegicus). The test is described as follows: Time dependent inhibition of Hexokinase type III activity after 6 h, at 0 degrees celsius, at 10 mM.
In test [23] the test system is Saccharomyces cerevisiae. The test is described as follows: Compound was tested for time dependent inhibition of hexokinase activity after 6 hr, at 22 degrees celsius, with 5 mM ATP derivative in yeast hexokinase.

Sequence of Thymidine kinase (Escherichia coli) (P23331 whole entry, looked up): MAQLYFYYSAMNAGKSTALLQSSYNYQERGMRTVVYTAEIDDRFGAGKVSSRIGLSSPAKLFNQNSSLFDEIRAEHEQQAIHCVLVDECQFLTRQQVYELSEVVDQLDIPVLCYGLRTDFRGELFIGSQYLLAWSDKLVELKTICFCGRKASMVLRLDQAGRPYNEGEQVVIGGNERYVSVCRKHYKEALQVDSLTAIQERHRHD

For `O=C(CI)NCCCNc1ncnc2c1ncn2[C@@H]1O[C@H](COP(=O)(O)OP(=O)(O)OP(=O)(O)O)[C@@H](O)[C@H]1O`, the inhibition in test [1] was found to be 0%; in the test with Saccharomyces cerevisiae [2], 0%; in [4], 0%; in [5], 0%; in test [6], 6%; in test [7] it was 0%. Also, the Velocity in [3] stood at 32%.
On to `O=C(CI)NCCCCCCNc1ncnc2c1ncn2[C@@H]1O[C@H](COP(=O)(O)OP(=O)(O)OP(=O)(O)O)[C@@H](O)[C@H]1O`, for which, in test [8], the Inactivation was above 90%. Moreover, the inhibition in test [5] amounted to 35%; in test [9], 0%; in test [10] it was 0%; in test [11] it was 33%.
In test [3], `O=C(CI)NCCCCNc1ncnc2c1ncn2[C@@H]1O[C@H](COP(=O)(O)OP(=O)(O)OP(=O)(O)O)[C@@H](O)[C@H]1O` gave a Velocity of 68%. Besides, the inhibition in test [5] turned out to be 0%; in test [9] it was 39%; in test [10], 0%; in test [11], 0%; in the test with Saccharomyces cerevisiae [12], 0%.
For the compound `O=C(CI)NCCCCCCCNc1ncnc2c1ncn2[C@@H]1O[C@H](COP(=O)(O)OP(=O)(O)OP(=O)(O)O)[C@@H](O)[C@H]1O`, the inhibition turned out to be 0% in test [13]; 20% in test [14]; 20% in test [4]; 30% in test [5]; 10% in test [15]; 22% with Saccharomyces cerevisiae [12]. The Velocity in test [3] is 38%.
As for `O=C(CI)NCC(=O)NCCCCCCNc1ncnc2c1ncn2[C@@H]1O[C@H](COP(=O)(O)OP(=O)(O)OP(=O)(O)O)[C@@H](O)[C@H]1O`, the inhibition in test [16], in test [17] and in test [22] was 0% each time. The Relative velocity in test [18] amounted to 0.92; in test [19], 0.63; in test [20], 2.06; in the test on Saccharomyces cerevisiae [21] it was 0.52. In test [3], this compound registered a Velocity of 63%.
`O=C(CI)NCCNc1ncnc2c1ncn2[C@@H]1O[C@H](COP(=O)(O)OP(=O)(O)OP(=O)(O)O)[C@@H](O)[C@H]1O`: the inhibition in [13] was 0%; in test [14], 0%; in test [4], 0%; in [5], 0%; in the test on Saccharomyces cerevisiae [23], 0%; in test [15], 3%. In addition, the Relative velocity was 0.58 in test [18], 0.34 in test [19], 0.5 in test [20] and 0.75 in the test with Saccharomyces cerevisiae [21]. For the same compound, the Velocity in test [3] was determined as 35%.
